Test results published in ChEMBL document CHEMBL3352265, “Potentially bioactive organotin(IV) compounds: synthesis, characterization, in vitro bioactivities and interaction with SS-DNA” (Eur J Med Chem, 2014).
≈ marks a conversion by molar mass, not a printed value. Calls of active or inactive are those of the source. The calls are words filed in the database; no cut-off is given here.

Experiments:
[1] = system: Agrobacterium tumefaciens; test: Antitumor activity against Agrobacterium tumefaciens -induced tumor at 1000 ug/ml after 21 days by potato disc bioassay technique; type: functional
Method in brief: (§1)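 Potato disc assay with 48 h culture of A. tumefaciens At-10. Inoculum contained compound at […]. Red-skinned potatoes sterilized in 0.1% HgCl2; 8 mm × 4 mm discs placed ten per 1.5% agar plate, […] each. Incubated at 28 °C in the dark for 21 days, in triplicate. Discs stained with Lugol's and tumors counted. Percent inhibition calculated against the negative control.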

[2] = system: Agrobacterium tumefaciens; test: Antitumor activity against Agrobacterium tumefaciens -induced tumor at 100 ug/ml after 21 days by potato disc bioassay technique; type: functional; method in brief: as §1
[3] = system: Agrobacterium tumefaciens; test: Antitumor activity against Agrobacterium tumefaciens -induced tumor at 10 ug/ml after 21 days by potato disc bioassay technique; type: functional; method in brief: as §1
Escherichia coli [4] = test: Antibacterial activity against Escherichia coli ATCC 15224 at 40 mg/mL after 24 hrs by disc diffusion method; type: functional
Method in brief: (§2)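 Disc diffusion. Strains grown in nutrient broth at 37 °C for 24 h. 1% culture (about 10^6 CFU/mL) mixed into nutrient agar at 45 °C and poured. 4 mm paper discs received compound at 40 mg/mL stock in DMSO; final concentrations tested were […]. DMSO served as negative control, roxithromycin and cefixime as positive controls. Triplicate plates incubated at 37 °C for 24 h. Complete-inhibition zone diameter (mm) recorded as the mean of 3.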

Staphylococcus aureus [5] = test: Antibacterial activity against Staphylococcus aureus ATCC 6538 at 40 mg/mL after 24 hrs by disc diffusion method; type: functional; method in brief: as §2
Klebsiella aerogenes [6] = test: Antibacterial activity against Enterobacter aerogenes ATCC 13048 at 40 mg/mL after 24 hrs by disc diffusion method; type: functional; method in brief: as §2
Salmonella typhimurium [7] = test: Antibacterial activity against Salmonella typhimurium ATCC 14028 at 40 mg/mL after 24 hrs by disc diffusion method; type: functional; settings: for inhibition zone (IZ): Salmonella enterica subsp. enterica serovar Typhimurium; method in brief: as §2
[8] = system: Bordetella bronchiseptica; test: Antibacterial activity against Bordetella bronchiseptica ATCC 4617 at 40 mg/mL after 24 hrs by disc diffusion method; type: functional; method in brief: as §2
Bacillus spizizenii [9] = test: Antibacterial activity against Bacillus subtilis ATCC 6633 at 40 mg/mL after 24 hrs by disc diffusion method; type: functional; method in brief: as §2
Klebsiella aerogenes [10] = test: Antibacterial activity against Enterobacter aerogenes ATCC 13048 after 18 hrs by microdilution method; type: functional, organism-based
Method in brief: (§3)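 Broth microdilution. Twofold dilutions in culture broth at […]. Each well inoculated with bacterial suspension (10^8 CFU/mL, about 10^5 CFU/well). Sterility control and growth control (broth plus DMSO) included. Incubated at 36 °C for 18 h, in triplicate. MIC taken as the lowest concentration inhibiting growth, given in micrograms per mL.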

[11] = system: Bordetella bronchiseptica; test: Antibacterial activity against Bordetella bronchiseptica ATCC 4617 after 18 hrs by microdilution method; type: functional; method in brief: as §3
Aspergillus niger [12] = test: Antifungal activity against Aspergillus niger FCBP 0198 at 40 mg/mL after 7 days by disc diffusion method; type: functional
Method in brief: (§4)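 Disc diffusion on SDA. Fungi cultured at 28 °C for 24 h. 4 mm discs received compound at 40 mg/mL stock in DMSO. DMSO served as negative control, terbinafine as positive control. Plates incubated at 28 °C for 7 days. Growth diameter (mm) measured and inhibition calculated against the negative control. MIC taken as the lowest concentration with no growth.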

Aspergillus fumigatus [13] = test: Antifungal activity against Aspergillus fumigatus FCBP 66 at 40 mg/mL after 7 days by disc diffusion method; type: functional; method in brief: as §4
Aspergillus flavus [14] = test: Antifungal activity against Aspergillus flavus FCBP 0064 at 40 mg/mL after 7 days by disc diffusion method; type: functional; method in brief: as §4
Mucor [15] = test: Antifungal activity against Mucor FCBP 0400 at 40 mg/mL after 7 days by disc diffusion method; type: functional; method in brief: as §4
Aspergillus niger [16] = test: Antifungal activity against Aspergillus niger FCBP 0198 after 7 days by disc diffusion method; type: functional, organism-based; method in brief: as §4
Aspergillus fumigatus [17] = test: Antifungal activity against Aspergillus fumigatus FCBP 66 after 7 days by disc diffusion method; type: functional, organism-based; method in brief: as §4
Aspergillus flavus [18] = test: Antifungal activity against Aspergillus flavus FCBP 0064 after 7 days by disc diffusion method; type: functional, organism-based; method in brief: as §4
Mucor [19] = test: Antifungal activity against Mucor FCBP 0400 at 40 mg/mL by disc diffusion method; type: functional, organism-based; method in brief: as §4
Artemia salina = test: Cytotoxicity in brine shrimp assessed as mortality after 24 hrs; type: functional
Escherichia coli [20] = test: Induction of Escherichia coli pBR322 DNA damage assessed as open circular form at 1000 ug/ml after 60 mins by gel electrophoresis
Escherichia coli [21] = test: Induction of Escherichia coli pBR322 DNA damage assessed as open circular form at 100 ug/ml after 60 mins by gel electrophoresis
Escherichia coli [22] = test: Induction of Escherichia coli pBR322 DNA damage assessed as open circular form at 10 ug/ml after 60 mins by gel electrophoresis
Escherichia coli [23] = test: Induction of Escherichia coli pBR322 DNA damage assessed as open circular form at 1 ug/ml after 60 mins by gel electrophoresis
Escherichia coli [24] = test: Antibacterial activity against Escherichia coli ATCC 15224 after 18 hrs by microdilution method; type: functional; method in brief: as §3
Staphylococcus aureus [25] = test: Antibacterial activity against Staphylococcus aureus ATCC 6538 after 18 hrs by microdilution method; type: functional; method in brief: as §3
Salmonella typhimurium [26] = test: Antibacterial activity against Salmonella typhimurium ATCC 14028 after 18 hrs by microdilution method; type: functional; settings: Salmonella enterica subsp. enterica serovar Typhimurium; method in brief: as §3
Bacillus spizizenii [27] = test: Antibacterial activity against Bacillus subtilis ATCC 6633 after 18 hrs by microdilution method; type: functional; method in brief: as §3

Row | Compound | Activity [1] [%] | Activity [2] [%] | Activity [3] [%] | inhibition zone (IZ) (Escherichia coli [4]) [mm] | inhibition zone (IZ) (Staphylococcus aureus [5]) [mm] | inhibition zone (IZ) (Klebsiella aerogenes [6]) [mm] | inhibition zone (IZ) (Salmonella typhimurium [7]) [mm] | inhibition zone (IZ) [8] [mm] | inhibition zone (IZ) (Bacillus spizizenii [9]) [mm] | MIC (Klebsiella aerogenes [10]) [µg/mL] | MIC [11] [µg/mL] | inhibition zone (IZ) (Aspergillus niger [12]) [mm] | inhibition zone (IZ) (Aspergillus fumigatus [13]) [mm] | inhibition zone (IZ) (Aspergillus flavus [14]) [mm] | inhibition zone (IZ) (Mucor [15]) [mm] | MIC (Aspergillus niger [16]) [µg/mL] | LD50 (Artemia salina) [µg/mL] | Activity (Escherichia coli [20]) | Activity (Escherichia coli [21]) | Activity (Escherichia coli [22]) | other results
1 | CC[C@]1(O)C[C@H]2CN(CCc3c([nH]c4ccccc34)[C@@](C(=O)OC)(c3cc4c(cc3OC)N(C=O)[C@H]3[C@@](O)(C(=O)OC)[C@H](OC(C)=O)[C@]5(CC)C=CCN6CC[C@]43[C@@H]65)C2)C1 [VINCRISTINE] | 100 | 100 | 100 | – | – | – | – | – | – | – | – | – | – | – | – | – | – | – | – | – | –
2 | N-[(2-methoxyphenyl)]-4-oxo-4-[(triphenylstannyl)oxy]butanamide | 77.5 | 54.9 | 32.2 | 0 | 0 | 11 | 0 | 32 | 0 | 25 | 12.5 | 40 | 28 | 26 | 23 | 3.12 | 0.793 | Active | Active | Active | MIC (Aspergillus fumigatus [17]): 6.25 µg/mL; MIC (Aspergillus flavus [18]): 6.25 µg/mL; MIC (Mucor [19]): 6.25 µg/mL; Activity (Escherichia coli [23]): Active
3 | Dimethylstannanediyl bis(4-(2-methoxyphenylamino)-4-oxobutanoate) | 91.4 | 62.9 | 43.2 | 16 | 17 | 21 | 16 | 19 | 18 | 100 | 50 | 15 | 0 | 0 | 0 | 200 | 2.89 | Active | Active | Active | MIC (Escherichia coli [24]): 50 µg/mL; MIC (Staphylococcus aureus [25]): 100 µg/mL; MIC (Salmonella typhimurium [26]): 150 µg/mL; MIC (Bacillus spizizenii [27]): 100 µg/mL; Activity (Escherichia coli [23]): Active
4 | C=CC1=C(C(=O)O)N2C(=O)[C@@H](NC(=O)/C(=N\OCC(=O)O)c3csc(N)n3)[C@H]2SC1 [CEFIXIME] | – | – | – | – | – | – | – | – | – | – | – | – | – | – | – | – | – | – | – | – | zone of inhibition at 40000 µg/mL (Escherichia coli [4]; ATCC 15224, 24 h, read-out: DIZ): 24 mm; zone of inhibition at 40000 µg/mL (Staphylococcus aureus [5]; ATCC 6538, 24 h, read-out: DIZ): 26 mm; zone of inhibition at 40000 µg/mL (Klebsiella aerogenes [6]; ATCC 13048, 24 h, read-out: DIZ): 10 mm; zone of inhibition at 40000 µg/mL (Salmonella typhimurium [7]; Salmonella enterica, ATCC 14028, 24 h, read-out: DIZ): 26 mm; zone of inhibition at 40000 µg/mL ([8]; ATCC 4617, 24 h, read-out: DIZ): 13 mm; zone of inhibition at 40000 µg/mL (Bacillus spizizenii [9]; ATCC 6633, 24 h, read-out: DIZ): 25 mm
5 | COc1cccc2c1C(=O)c1c(O)c3c(c(O)c1C2=O)C[C@@](O)(C(=O)CO)C[C@@H]3O[C@H]1C[C@H](N)[C@H](O)[C@H](C)O1 [DOXORUBICIN] | – | – | – | – | – | – | – | – | – | – | – | – | – | – | – | – | – | – | – | – | LC50 (Artemia salina; read-out: LD50 (the source's name)): 0.434 µg/mL (≈ 0.798 µM)
